The values below come from ChEMBL document CHEMBL1157699, “New small-size peptides possessing antifungal activity” (Bioorg Med Chem, 2010).

The nature of data set [1]: Toxicity in Poecilia reticulata assessed as mortality at 16.4 ug/ml after 96 hrs. Type of data set: organism-based. The following applies: in vivo, read-out: Activity. The method in brief: (§1)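 Acute toxicity in guppy (P. reticulata): 10 fish per concentration held in jars with the test solution for 96 h. Peptide added from aqueous stock diluted in DMSO to the final concentration. Dead fish counted and removed every 24 h, and condition noted. Percent mortality recorded at 96 h. Two experiments, each in triplicate.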

For data set [2], the system named is Candida albicans. The data set is described as follows: Antifungal activity against Candida albicans ATCC 10231 assessed as inhibition of fungal growth at 50 uM after 24 hrs by microbroth dilution method. Type of data set: functional. The following applies: ATCC 10231, 24 h. A digest of the protocol: (§2)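 CLSI M-27 A2 broth microdilution in RPMI-1640. Peptides were taken from DMSO stocks to final 200–3.125 µM (twofold series). Inoculum was 1–5 × 10^3 CFU/ml from 24 h Sabouraud-chloramphenicol slant cultures at 35 °C. Plates were incubated 24 h at 35 °C in a moist dark chamber. OD405 was read, and % inhibition was taken against a DMSO-matched growth control. Amphotericin B served as the positive control; duplicates.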
In general terms: In broth dilution the organism is exposed to a series of concentrations in liquid medium.

Data set [3] relates to Candida albicans. The data set is described as follows: Antifungal activity against Candida albicans ATCC 10231 assessed as inhibition of fungal growth at 200 uM after 24 hrs by microbroth dilution method. Type of data set: functional. As to conditions: ATCC 10231, 24 h. A digest of the protocol: as §2
In data set [4] the test system is Cryptococcus neoformans. The data set is described as follows: Antifungal activity against Cryptococcus neoformans ATCC 32264 assessed as inhibition of fungal growth at 200 uM after 48 hrs by microbroth dilution method. Type of data set: functional. The following applies: ATCC 32264, 48 h. A digest of the protocol:
(§3)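 Cryptococcus run by CLSI M-27 A2 microbroth dilution in RPMI-1640. Peptide was diluted from DMSO stock to final 200, 100, 50, 25, 12.5, 6.25 and 3.125 µM. Inoculum was 1–5 × 10^3 CFU/ml from 24 h, 35 °C Sabouraud-chloramphenicol slants. Incubation was 48 h at 35 °C, moist and dark. % inhibition was taken from OD405 against a DMSO-containing growth control. Amphotericin B served as the positive control; tests in duplicate.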

Data set [5] concerns Cryptococcus neoformans. The data set is described as follows: Antifungal activity against Cryptococcus neoformans ATCC 32264 assessed as inhibition of fungal growth after 48 hrs by microbroth dilution method. The following applies: ATCC 32264, 48 h; for MIC: read-out: MIC100. Type of data set: functional. A digest of the protocol:
as §3

The test system of data set [6] is Candida albicans. The data set is described as follows: Antifungal activity against Candida albicans ATCC 10231 assessed as inhibition of fungal growth at 100 uM after 24 hrs by microbroth dilution method. Type of data set: functional. As to conditions: ATCC 10231, 24 h. A digest of the protocol: as §2
Data set [7] deals with Candida albicans. The data set is described as follows: Antifungal activity against Candida albicans ATCC 10231 assessed as inhibition of fungal growth at 25 uM after 24 hrs by microbroth dilution method. Type of data set: functional. As to conditions: ATCC 10231, 24 h. The method in brief: as §2
Data set [8] can be described thus: Toxicity in Poecilia reticulata assessed as mortality at 16.4 ug/ml after 48 hrs. Type of data set: organism-based. As to conditions: in vivo, read-out: Activity. The method in brief:
as §1

The nature of data set [9]: Toxicity in Poecilia reticulata assessed as mortality at 16.4 ug/ml after 72 hrs. Type of data set: organism-based. As to conditions: in vivo, read-out: Activity. A digest of the protocol:
as §1

Data set [10] concerns Cryptococcus neoformans. The data set is described as follows: Antifungal activity against Cryptococcus neoformans ATCC 32264 assessed as inhibition of fungal growth at 50 uM after 48 hrs by microbroth dilution method. Type of data set: functional. The following applies: ATCC 32264, 48 h. A digest of the protocol:
as §3

The nature of data set [11]: Toxicity in Poecilia reticulata assessed as mortality at 16.4 ug/ml after 24 hrs. Type of data set: organism-based. As to conditions: in vivo, read-out: Activity. The method in brief:
as §1

The test system of data set [12] is Cryptococcus neoformans. The data set is described as follows: Antifungal activity against Cryptococcus neoformans ATCC 32264 assessed as inhibition of fungal growth at 100 uM after 48 hrs by microbroth dilution method. As to conditions: ATCC 32264, 48 h. Type of data set: functional. The method in brief: as §3
Data set [13] concerns Cryptococcus neoformans. The data set is described as follows: Antifungal activity against Cryptococcus neoformans ATCC 32264 assessed as inhibition of fungal growth at 25 uM after 48 hrs by microbroth dilution method. Type of data set: functional. The following applies: ATCC 32264, 48 h. A digest of the protocol:
as §3

Data set [14] concerns Candida albicans. The data set is described as follows: Antifungal activity against Candida albicans ATCC 10231 assessed as inhibition of fungal growth at 12.5 uM after 24 hrs by microbroth dilution method. Type of data set: functional. As to conditions: ATCC 10231, 24 h. A digest of the protocol: as §2
The subject of data set [15] is Cryptococcus neoformans. The data set is described as follows: Antifungal activity against Cryptococcus neoformans ATCC 32264 assessed as inhibition of fungal growth at 12.5 uM after 48 hrs by microbroth dilution method. Type of data set: functional. The following applies: ATCC 32264, 48 h. The method in brief: as §3
The test system of data set [16] is Candida albicans. The data set is described as follows: Antifungal activity against Candida albicans ATCC 10231 assessed as inhibition of fungal growth after 24 hrs by microbroth dilution method. Type of data set: functional. As to conditions: ATCC 10231, 24 h; for MIC: read-out: MIC100. The method in brief: as §2
The nature of data set [17]: Toxicity in Poecilia reticulata assessed as mortality at 13.6 ug/ml after 24 hrs. As to conditions: in vivo, read-out: Activity. Type of data set: organism-based. A digest of the protocol:
as §1

Data set [18] in a line: Toxicity in Poecilia reticulata assessed as mortality at 13.6 ug/ml after 96 hrs. Type of data set: organism-based. The following applies: in vivo, read-out: Activity. The method in brief:
as §1

Data set [19] can be described thus: Toxicity in Poecilia reticulata assessed as mortality at 13.6 ug/ml after 72 hrs. As to conditions: in vivo, read-out: Activity. Type of data set: organism-based. The method in brief:
as §1

A short description of data set [20]: Toxicity in Poecilia reticulata assessed as mortality at 13.6 ug/ml after 48 hrs. Type of data set: organism-based. As to conditions: in vivo, read-out: Activity. The method in brief:
as §1

As usually defined, the inhibition is the share of the control response that was lost under treatment. As usually defined, the MIC50 is an inhibitory concentration at the 50% level, which refers to growth in some studies and to a panel of isolates in others. One may read the MIC80 as an inhibitory concentration at the 80% level, which refers to growth in some studies and to a panel of isolates in others. As for H-RQIRRWWQW-NH2, the mortality at 96 h, 16.4 ug/ml in [1] came out at 0%. The inhibition at 50 µM in data set [2] and in data set [10] was 100% throughout. In addition, the inhibition at 200 µM in [3] and in data set [4] was 100% each time. Also, the MIC50 in data set [5] was ≤ 12.5 µM; in data set [16], ≤ 25 µM. Also, the MIC80 in data set [5] is ≤ 12.5 µM. The MIC in data set [5] came out at 25 µM; in data set [16], 50 µM. Further, the inhibition at 100 µM in data set [6] and in data set [12] was 100% throughout. Moreover, the inhibition at 25 µM is 50.7% in [7] and 100% in data set [13]. Besides, the mortality at 48 h, 16.4 ug/ml in data set [8] turned out to be 0%. For the same substance, in data set [9], the mortality at 72 h, 16.4 ug/ml is 0%. Moreover, the mortality at 24 h, 16.4 ug/ml in [11] is 0%. Besides, the inhibition at 12.5 µM in [14] was 19.1%; in data set [15], 83.3%.
On to H-RQIRRWWQWRR-NH2, for which the inhibition at 50 µM in data set [2] and in data set [10] was 100% in each case. The inhibition at 200 µM in data set [3] and in [4] was 100% throughout. Further, the MIC50 in data set [5] was ≤ 12.5 µM; in data set [16] it was ≤ 25 µM. In addition, the figures for the MIC in [5] and in [16] were 25 µM and 50 µM, respectively. In addition, the mortality at 24 h, 13.6 ug/ml in [17] stood at 0%. Besides, the inhibition at 100 µM in data set [6] and in data set [12] was 100% in each case. For the same substance, the inhibition at 25 µM came to 46.6% in data set [7] and 100% in [13]. The mortality at 96 h, 13.6 ug/ml in [18] was 0%. In addition, the mortality at 72 h, 13.6 ug/ml in data set [19] was 0%. Also, the inhibition at 12.5 µM in data set [14] was determined as 22.9%; in [15], 51.2%. In addition, the mortality at 48 h, 13.6 ug/ml in data set [20] amounted to 0%.
